Measurements from ChEMBL document CHEMBL1131380, “Clarification of the binding mode of teleocidin and benzolactams to the Cys2 domain of protein kinase Cdelta by synthesis of hydrophobically modified, teleocidin-mimicking benzolactams and computational docking simulation” (J Med Chem, 1998).
pEC50, pKi: −log10 of the molar value.

How the values were obtained:
[1] = biological target: Protein kinase C delta type (Homo sapiens, UniProt Q05655); test: Displacement of [3H]PDBu from recombinant Protein kinase C delta
Chain of Protein kinase C delta type (Q05655 whole entry): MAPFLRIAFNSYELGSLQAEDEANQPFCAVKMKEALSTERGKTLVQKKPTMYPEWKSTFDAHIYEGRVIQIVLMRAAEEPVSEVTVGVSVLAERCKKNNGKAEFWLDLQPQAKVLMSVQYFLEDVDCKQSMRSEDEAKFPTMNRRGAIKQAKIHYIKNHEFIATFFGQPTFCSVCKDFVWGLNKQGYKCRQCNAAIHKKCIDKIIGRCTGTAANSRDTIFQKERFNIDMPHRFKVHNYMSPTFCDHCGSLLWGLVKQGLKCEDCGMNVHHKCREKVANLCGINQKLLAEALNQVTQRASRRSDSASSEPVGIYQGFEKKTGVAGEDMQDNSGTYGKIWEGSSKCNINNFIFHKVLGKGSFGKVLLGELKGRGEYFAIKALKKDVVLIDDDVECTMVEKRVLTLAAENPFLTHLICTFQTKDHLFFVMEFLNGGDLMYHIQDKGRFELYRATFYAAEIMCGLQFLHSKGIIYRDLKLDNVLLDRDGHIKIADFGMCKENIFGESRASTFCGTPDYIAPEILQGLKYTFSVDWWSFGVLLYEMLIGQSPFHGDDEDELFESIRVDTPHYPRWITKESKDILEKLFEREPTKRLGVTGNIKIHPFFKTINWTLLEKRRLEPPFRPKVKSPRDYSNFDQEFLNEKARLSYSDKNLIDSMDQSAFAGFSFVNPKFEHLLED
How it was run: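 Competitive binding of [3H]PDBu (Kd 2.9 nM) to recombinant PKCδ. Ki derived from the IC50 of the binding curve. Number of repetitions given per compound.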

[2] = system: HL-60; test: Effective concentration against monocytes of HL-60 cells growth inhibition; assay type: functional, cell-based; conditions: Homo sapiens
How it was run: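 HL-60 cells grown in RPMI1640 with 5% FBS (not delipidized), penicillin G and streptomycin, at 37 °C in humidified 5% CO2. Compounds taken from 2 mM ethanol stocks, with final ethanol below 0.5%. Cells seeded at about 8 × 10⁴ cells/mL and counted after 4 days. EC50 for growth inhibition.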

[3] = system: HL-60; test: Effective concentration against HL-60 cell differentiation; assay type: functional, cell-based; conditions: Homo sapiens

pEC50 [3] | Structure (SMILES) | pKi [1] | pEC50 [2]
 | CC(C)[C@H]1C(=O)N[C@H](CO)Cc2ccccc2N1C | 5.77 | < 6.00
 | CCCCCCCCCCc1ccc2c(c1)C[C@@H](CO)NC(=O)[C@H](C(C)C)N2C | 7.49 | 
7.70 | CC(C)[C@H]1C(=O)N[C@H](CO)Cc2cc3c(cc2N1C)C1(CCC3)CCC(C)(C)CC1 | 7.85 | 
7.15 | CC(C)[C@H]1C(=O)N[C@H](CO)Cc2cc3c(cc2N1C)C1(CCCCC1)CCC3 | 7.72 | 
 | CCCCCCCCCCc1ccc2c(c1)N(C)[C@@H](C(C)C)C(=O)N[C@H](CO)C2 | 8.23 | 
 | CC(C)[C@H]1C(=O)N[C@H](CO)Cc2cc3c(cc2N1C)C(C)(C)CCC3(C)C | 5.29 | 
6.70 | CCCCCCCCCCC1C(=O)N[C@H](CO)Cc2ccccc2N1C (stereo partly drawn) | 8.52 | 
 | CC(C)[C@H]1C(=O)N[C@H](CO)Cc2cc3c(cc2N1C)C(C)(C)CCC3 | 7.19 | 
 | C=C[C@@]1(C)CC[C@](C)(C(C)C)c2cc3c4c(c[nH]c4c21)C[C@@H](CO)NC(=O)[C@H](C(C)C)N3C | 9.49 | 8.30
 | CC(C)[C@H]1C(=O)N[C@H](CO)Cc2c[nH]c3cccc(c23)N1C [INDOLACTUM] | 7.10 | 8.30

Structure (SMILES) | pEC50 [3] | pKi [1] | pEC50 [2]
CC(C)[C@H]1C(=O)N[C@H](CO)Cc2cc3c(cc2N1C)CCCC3(C)C | 5.15 | 5.77 | 
